Series [1] concerns the target Voltage-gated inwardly rectifying potassium channel KCNH2 (Homo sapiens, UniProt Q12809). Description: Inhibition of human ERG channel by patch clamp technique.
Series [2] deals with Plasmodium falciparum. Description: Antiplasmodial activity against Plasmodium falciparum K1 by [3H]hypoxanthine incorporation assay. Type of series: functional, organism-based. In short, it runs like this: (§1)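 Modified [3H]-hypoxanthine incorporation assay on P. falciparum asexual cultures, chloroquine and artesunate as references in every run. IC50 values are means of ≥2 independent experiments; individual values mostly within 2-fold (maximum 3-fold).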

Series [3] concerns Liver microsome. Description: Metabolic stability in human liver microsomes assessed as compound remaining after 30 mins. The settings on record: 0.5 h. It is filed as ADME. The essentials: (§2)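 One-point microsomal stability test: compound incubated 30 min with human, rat or mouse liver microsomes; percentage of parent remaining measured.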
(In general: Liver microsomes are a subcellular fraction often used to study metabolism.)

Series [4] relates to Liver microsome. The series is described as follows: Metabolic stability in rat liver microsomes assessed as compound remaining after 30 mins. It is filed as ADME. The following applies: 0.5 h. The essentials: as §2
Series [5] in a line: Plasma concentration in mouse infected with Plasmodium berghei ANKA at 50 mg/kg/day, po after 24 hrs by HPLC analysis. It is filed as ADME, organism-based. On the set-up: route oral. In short, it runs like this:
(§3)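 P. berghei-infected mice dosed orally at 50 mg/kg daily for 4 days; blood sampled 1, 4 and 24 h after the first dose and analysed by HPLC for drug levels.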

Series [6] has as its system CHO cells (Cricetulus griseus). Description: Selectivity index, ratio of IC50 for Chinese hamster CHO cells to IC50 for Plasmodium falciparum.
Series [7] can be described thus: Aqueous solubility of the compound at pH 6.5. It is filed as physicochemical. The following applies: buffer.
A short description of series [8]: Plasma concentration in mouse infected with Plasmodium berghei ANKA at 50 mg/kg/day, po after 4 hrs by HPLC analysis. Type of series: ADME, organism-based. Also on record: route oral. In short, it runs like this: as §3
A further series relates to CHO. The series is described as follows: Cytotoxicity against CHO cells. Type of series: cell-based, Cricetulus griseus. The settings on record: chinese hamster.
The test system of the next series is Liver. Description: Metabolic stability in mouse liver microsomes assessed as compound remaining after 30 mins. The settings on record: 0.5 h. Type of series: ADME. The essentials:
as §2

Series [9] relates to CHO cells (Cricetulus griseus). Description: Cytotoxicity against Chinese hamster CHO cells.
Series [10] has as its system Plasmodium falciparum. The series is described as follows: Antiplasmodial activity against Plasmodium falciparum NF54 by [3H]hypoxanthine incorporation assay. It is filed as functional, organism-based. The essentials:
as §1

The subject of series [11] is Plasmodium berghei. Description: Antimalarial activity against Plasmodium berghei ANKA infected in mouse assessed as reduction in parasitemia at 50 mg/kg/day, po qd administered for 4 days relative to control. Type of series: functional. Also on record: Activity: scale not given: the % may be the effect or the level left. The essentials: (§4)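 Mice (n = 3) infected with GFP-transfected P. berghei ANKA; compound in HPMC suspension vehicle given orally once daily at 4, 24, 48 and 72 h after infection. Blood collected day 4 (96 h post-infection); parasitemia by flow cytometry (detection limit 0.1%). Activity = difference in mean % parasitemia between control and treated groups, as % of control.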

A short description of series [12]: Selectivity index, ratio of IC50 for CHO cells to IC50 for Plasmodium falciparum. It is filed as toxicity, cell-based. The settings on record: hamster, read-out: Ratio IC50.
Series [13] is described as follows: Aqueous solubility of the compound at pH 2. It is filed as physicochemical. The following applies: buffer.
Series [14] can be described thus: (§5) Cmax in Sprague-Dawley rat at 3.6 mg/kg, po. It is filed as ADME, organism-based. On the set-up: dose 3.6 mg/kg, route oral. The following applies: Sprague-Dawley, in vivo. In short, it runs like this:
(§6)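 Adult male Sprague-Dawley rats fasted overnight; dose 3.6 mg/kg prepared fresh, dissolved in water/0.01 M HCl/propylene glycol/ethanol/Tween 80 (1:2:1:0.1:0.1), given orally (1 mL) or intravenously (350 µL). Food returned 5 h post-dose. Heparinized blood taken at set time points, plasma held at -80°C, analysed by LC/MS/MS; parameters by non-compartmental analysis.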

For series [15], the system named is Plasmodium berghei. Description: Antimalarial activity against Plasmodium berghei ANKA infected in mouse assessed as reduction in parasitemia at 10 mg/kg/day, po qd administered for 4 days relative to control. Type of series: functional. Also on record: Activity: scale not given: the % may be the effect or the level left. The essentials:
as §4

The test system of series [16] is Rattus norvegicus. Description: (§7) Oral bioavailability in Sprague-Dawley rat at 3.6 mg/kg. The following applies: in vivo. Type of series: ADME, organism-based. In short, it runs like this:
as §6

Series [17] is described as follows: (§8) Tmax in Sprague-Dawley rat at 3.6 mg/kg, po. It is filed as ADME, organism-based. Also on record: dose 3.6 mg/kg, route oral. The following applies: Sprague-Dawley, in vivo. In short, it runs like this:
as §6

Series [18] has as its system Rattus norvegicus. The series is described as follows: AUC (0 to infinity) in Sprague-Dawley rat at 3.6 mg/kg, po. On the set-up: time infinity, dose 3.6 mg/kg, route oral. The following applies: in vivo. Type of series: ADME, organism-based, Plasma. In short, it runs like this:
as §6

The test system of series [19] is Plasmodium berghei. Description: Antimalarial activity against Plasmodium berghei ANKA infected in mouse assessed as reduction in parasitemia at 3 mg/kg/day, po qd administered for 4 days relative to control. Also on record: Activity: scale not given: the % may be the effect or the level left. It is filed as functional. The essentials: as §4
The nature of series [20]: Plasma concentration in mouse infected with Plasmodium berghei ANKA at 50 mg/kg/day, po after 1 hr by HPLC analysis. Type of series: ADME, organism-based. On the set-up: route oral. In short, it runs like this:
as §3

Series [21] concerns Rattus norvegicus. The series is described as follows: AUC (0 to infinity) in Sprague-Dawley rat at 3.6 mg/kg, iv. It is filed as ADME, organism-based, Plasma. On the set-up: time infinity, dose 3.6 mg/kg, route intravenous. The following applies: in vivo. The essentials: as §6
Series [22] is described as follows: Apparent half life in Sprague-Dawley rat at 3.6 mg/kg, iv. Also on record: dose 3.6 mg/kg, route intravenous. The following applies: in vivo. Type of series: ADME, organism-based. The essentials:
as §6

A short description of series [23]: (§9) Apparent half life in Sprague-Dawley rat at 3.6 mg/kg, po. It is filed as ADME, organism-based. On the set-up: dose 3.6 mg/kg, route oral. The settings on record: Sprague-Dawley, in vivo, read-out: t1/2(app) (converted). In short, it runs like this:
as §6

Series [24] is described as follows: Volume of distribution at steady state in Sprague-Dawley rat at 3.6 mg/kg, iv. On the set-up: dose 3.6 mg/kg, route intravenous. The settings on record: in vivo, read-out: Vdss. Type of series: ADME, organism-based. The essentials:
as §6

Series [25] relates to Rattus norvegicus. The description is as §5. Type of series: ADME, organism-based. On the set-up: dose 3.6 mg/kg, route oral. The settings on record: in vivo. The essentials:
as §6

The nature of series [26]: as §7. It is filed as ADME, organism-based. The settings on record: Sprague-Dawley, in vivo. In short, it runs like this:
as §6

Series [27] concerns Rattus norvegicus. The series is described as §8. The settings on record: in vivo. Also on record: dose 3.6 mg/kg, route oral. Type of series: ADME, organism-based. The essentials: as §6
Series [28] concerns Rattus norvegicus. The description is as §9. It is filed as ADME, organism-based. Also on record: dose 3.6 mg/kg, route oral. The settings on record: in vivo. In short, it runs like this:
as §6

SMILES strings stand for the structures. ≈ marks a conversion by molar mass, not a printed value. Where only a bound is given, the exact number is not on record here.

Voltage-gated inwardly rectifying potassium channel KCNH2, sequence (Q12809 whole entry): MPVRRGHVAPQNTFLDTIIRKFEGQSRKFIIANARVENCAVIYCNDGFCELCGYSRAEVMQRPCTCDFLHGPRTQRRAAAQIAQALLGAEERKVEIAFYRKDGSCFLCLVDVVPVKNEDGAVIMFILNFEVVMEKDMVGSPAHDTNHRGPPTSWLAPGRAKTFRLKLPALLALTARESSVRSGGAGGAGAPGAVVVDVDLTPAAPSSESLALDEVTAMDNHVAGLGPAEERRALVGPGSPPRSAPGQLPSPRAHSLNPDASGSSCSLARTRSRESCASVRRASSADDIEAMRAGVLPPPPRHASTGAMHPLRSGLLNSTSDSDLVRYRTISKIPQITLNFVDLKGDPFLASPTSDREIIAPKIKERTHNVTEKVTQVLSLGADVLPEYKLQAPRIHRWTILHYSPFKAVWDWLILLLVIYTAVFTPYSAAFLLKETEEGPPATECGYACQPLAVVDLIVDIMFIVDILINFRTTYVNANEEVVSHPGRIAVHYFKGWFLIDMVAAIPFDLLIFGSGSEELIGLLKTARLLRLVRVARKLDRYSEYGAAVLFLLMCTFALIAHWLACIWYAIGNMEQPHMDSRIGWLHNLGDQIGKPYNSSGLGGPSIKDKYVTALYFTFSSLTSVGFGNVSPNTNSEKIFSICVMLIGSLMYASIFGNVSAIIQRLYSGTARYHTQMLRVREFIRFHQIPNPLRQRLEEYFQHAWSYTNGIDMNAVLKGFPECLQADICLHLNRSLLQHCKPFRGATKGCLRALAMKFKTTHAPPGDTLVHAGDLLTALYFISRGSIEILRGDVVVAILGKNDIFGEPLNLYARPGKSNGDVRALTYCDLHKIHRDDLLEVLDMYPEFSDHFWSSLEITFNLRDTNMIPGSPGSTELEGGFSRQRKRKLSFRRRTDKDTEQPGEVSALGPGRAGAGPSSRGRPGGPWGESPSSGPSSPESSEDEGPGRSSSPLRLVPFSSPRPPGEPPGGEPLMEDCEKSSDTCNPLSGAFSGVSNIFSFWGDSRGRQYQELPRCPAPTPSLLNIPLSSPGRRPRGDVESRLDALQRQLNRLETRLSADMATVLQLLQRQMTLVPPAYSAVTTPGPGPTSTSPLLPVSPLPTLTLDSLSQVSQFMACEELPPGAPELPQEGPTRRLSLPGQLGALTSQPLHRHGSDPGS

A word on the IC50: it is the concentration that inhibits the measured activity by half. Broadly, the solubility is the concentration that dissolves in the medium under given conditions. As for `CS(=O)(=O)c1ccc(-c2cnc3ccc(-c4cccc(S(=O)(=O)CCCN)c4)nn23)cc1`, the IC50 in series [1] is more than 33000 nM; in the series on Plasmodium falciparum [2] it was 2.6 nM; in the series with Plasmodium falciparum [10], 3 nM. Also, the Stability entry with Liver microsome [3], in the series with Liver microsome [4] and in the series with Liver was “Stable” throughout. For the same compound, the concentration at 24 h in series [5] is less than 10 nM. Also, the selectivity ratio in [6] and in series [12] was more than 1000 each time. The solubility in [7] and in [13] was more than 200 µM each time. This compound yielded a concentration at 4 h in [8] of less than 10 nM. Also, the Activity result in the series with CHO is recorded as “Non-toxic”; in series [9], “Non-toxic”; in the series on Plasmodium berghei [11] it was less than 40%. Further, in the series with Plasmodium berghei [11], the MSD came out at 4 days.
As usually defined, the Cmax is the maximum level reached in the sampled fluid or tissue. The term bioavailability denotes dose-corrected exposure relative to a reference, in per cent. A word on the Tmax: it is the time from dosing to the highest level. Usually AUC stands for the area under the concentration-time curve, a measure of exposure. `C[S+]([O-])c1ccc(-c2cnc3ccc(-c4cccc(S(=O)(=O)C5CC5)c4)nn23)cc1` (stereo not given): the highest level in series [14] (Cmax) was 40 nM. The Activity is 99.6% in the series on Plasmodium berghei [15]; “Non-toxic” in the series on CHO; 98% in the series with Plasmodium berghei [19]; “Non-toxic” in series [9]; 99.8% in the series with Plasmodium berghei [11]. Moreover, the MSD in the series with Plasmodium berghei [15] was 8 days; in the series with Plasmodium berghei [19], 7 days; with Plasmodium berghei [11], more than 30 days. The compound further gave a bioavailability in the series with Rattus norvegicus [16] of 11%. Moreover, the selectivity ratio in [6] and in series [12] was more than 1000 throughout. The figures for the solubility in [7] and in [13] were less than 5 µM and 61 µM (≈ 26.7 µg/mL), respectively. The same compound came in with a concentration at 4 h in series [8] of 20 nM. The Tmax in series [17] was determined as 8 h. The results for the AUC in the series with Rattus norvegicus [18] and with Rattus norvegicus [21] were 0.36 µM·h and 3.3 µM·h, respectively. Besides, the concentration at 1 h in [20] stood at 80 nM. The figures for the half-life in series [22] and in series [23] were 0.55 h and 4.8 h, respectively. Besides, the IC50 in the series with Plasmodium falciparum [10] turned out to be 1.1 nM. Moreover, the Vd in series [24] was 0.73 L/kg.
For the compound `CS(=O)(=O)c1ccc(-c2cnc3ccc(-c4cccc(S(=O)(=O)C5CC5)c4)nn23)cc1`, the Cmax in the series on Rattus norvegicus [25] worked out at 1500 nM. Further, the IC50 came to 0.53 nM in the series with Plasmodium falciparum [2] and 0.88 nM with Plasmodium falciparum [10]. In addition, the bioavailability in [26] was determined as 24%. Moreover, the solubility in series [7] is less than 5 µM; in series [13] it was 19 µM (≈ 8.62 µg/mL). Besides, the Tmax in the series with Rattus norvegicus [27] stood at 12 h. Also, the AUC in the series on Rattus norvegicus [18] was determined as 27 µM·h; with Rattus norvegicus [21], 121 µM·h. For the same compound, the “t1/2(app)” value with Rattus norvegicus [28] came to 4.8 h. In addition, the Vd in series [24] turned out to be 2.3 L/kg.

The values above are taken from ChEMBL document CHEMBL3352608, “Medicinal chemistry optimization of antiplasmodial imidazopyridazine hits from high throughput screening of a softfocus kinase library: part 2” (J Med Chem, 2014).
